In the library only some 2.4% were active in any assay of this set; here they are far more common.
OPRM1-OPRD1 inv: inverse agonists of MOR-DOR heterodimerization, primary screen, cell-based, luminescence; AID 504357, 2011; inhibition, % at 9.3 µM; cell-based MOR-DOR heterodimer luminescence, inverse agonism; 340,000 tested, 0.21% active; in the data active = inhibition above about 22%, passing the limit was not always enough;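 note: 0% = cells with DMSO and 100% = wells without cells with DMSO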
MC4R ag barr: MC4R agonists recruiting beta-arrestin, primary screen, cell-based, luminescence, agonist arm of biased-ligand search. Melanocortin receptor 4 (Homo sapiens), P32245. U2OS MC4R beta-arrestin complementation; percent of melanotan II response, DMSO zero. activation, % at 8.9 µM. 360,000 tested, 0.98% active. AID 540308, 2011;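 active = activation above a per-plate cutoff, the mean activation of sample wells on that plate plus 3 SD, cut at about 8% in these data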
Target sequence (P32245 whole entry, looked up): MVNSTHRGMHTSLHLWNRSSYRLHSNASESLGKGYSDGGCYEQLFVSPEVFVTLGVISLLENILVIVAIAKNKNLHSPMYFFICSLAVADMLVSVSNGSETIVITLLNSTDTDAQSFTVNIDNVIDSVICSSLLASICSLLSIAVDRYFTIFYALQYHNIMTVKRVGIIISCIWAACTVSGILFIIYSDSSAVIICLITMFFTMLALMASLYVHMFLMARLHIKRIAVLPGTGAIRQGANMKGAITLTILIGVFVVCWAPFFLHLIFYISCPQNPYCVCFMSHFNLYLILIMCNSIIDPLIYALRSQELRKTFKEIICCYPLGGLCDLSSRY
MC4R antag cAMP: MC4R antagonists of cAMP signaling, primary screen, cell-based, TR-FRET, antagonist arm of biased-ligand search; Melanocortin receptor 4 (Homo sapiens), P32245; MC4R-expressing cells, MTII-stimulated cAMP, LANCE TR-FRET; inhibition, % at 6.5 µM; 360,000 tested, 0.48% active; AID 540295, 2011;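 active = inhibition above its plate's cutoff, the mean of tested wells on that plate plus 3 SD, cut at about 29% in these data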;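 note: 0% = Melanotan II alone and 100% = Melanotan II plus saturating MCL0020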
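Assay system: human MC4R-expressing U2OS cells; reagent: Melanotan II stimulation of cells; dosing: 6.5 µM single dose; timing: compound 30 min, challenge 1 h, detection 1 h; signal: TR-FRET cAMP assay; replicates: one well per compound, no replicates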
HTR5A inv ag: HTR5A inverse agonists in luminescence cell assay, primary screen, counter-screen for OPRM1-OPRD1 heterodimer inverse agonist project, full-deck HTS; HTR5A cell line, inverse agonism; inhibition, % at 9.3 µM; 340,000 tested, 0.083% active; AID 504634, 2011; in the data active = inhibition mostly above about 23%, no sharp cut-off; inactive = mostly below about 18%;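 note: 0% = cells with DMSO and 100% = no-cell wells with DMSO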
HTR5A ag ctr: HTR5A agonists in luminescence cell assay, primary screen, counter-screen for OPRM1-OPRD1 heterodimer agonist project, full-deck HTS; activation, % at 9.3 µM; 5-hydroxytryptamine receptor 5A (Homo sapiens), P47898; AID 504692, 2011; 340,000 tested, 0.61% active; cell-based; in the data active = activation mostly above about 9.5%, no sharp cut-off; inactive = mostly below about 7.6%;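 note: 0% = cells with vehicle only and 100% = reference agonist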
MOR-DOR ag: agonists of OPRM1-OPRD1 heterodimerization, primary screen, cell-based, luminescence | Mu-type opioid receptor (Homo sapiens) + Delta-type opioid receptor (Homo sapiens), … | cells | activation, % at 9.3 µM | 340,000 tested, 0.3% active | AID 504326, 2011; in the data active = activation above about 18%;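 note: 0% = vehicle-treated cells and 100% = reference agonist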
* marks the source's active call; other numbers are inactive results; . = no result given.

SMILES	OPRM1-OPRD1 inv	MC4R ag barr	MC4R antag cAMP	HTR5A inv ag	HTR5A ag ctr	MOR-DOR ag
Cn1c(=O)c2[nH]c(NN=Cc3ccc(Br)cc3)nc2n(C)c1=O	-5	-2	13	-8	2	1
O=C(CN(c1ccc(Cl)cc1)S(=O)(=O)c1ccccc1)N1CCN(c2ccccc2)CC1	-10	9.1*	12	-3	-1	2
Cc1ccc(-n2c(=O)[nH]c3c(C(N)=O)nc(-c4ccc(C)o4)nc32)cc1	-18	7	9	-41	11*	3
CC(C)(C)OC(=O)NCc1ccc(NC(=O)c2nc[nH]c2C(=O)NCCCCNC(=O)c2[nH]cnc2C(=O)Nc2ccc(CNC(=O)OC(C)(C)C)cc2)cc1	-26	-1	15	14	1	5
O=C(c1ncc[nH]1)c1cccs1	12	2	5	-28	-4	-2
C[C@@H]1CN([C@@H](C)CO)C(=O)CCCn2nncc2CO[C@H]1CN(C)C(=O)C1CC1	.	1	11	.	.	.
COc1ccc(OC)c(/C=C2/Sc3ccccc3C2=O)c1	-40	9.5*	9	-7	3	7
Cc1cc(NC(=O)c2cc3cccc([N+](=O)[O-])c3[nH]2)ccc1F	-30	5	24	-36	12*	6
Cc1ccc(NC(=O)c2cc(-c3ccc(C)c(C)c3O)n[nH]2)cc1C	-6	2	3	-15	4	1
O=CN1CCN(C(=O)Cc2ccc(Cl)cc2)CC1	.	-3	7	.	.	.
Cc1cccc(C)c1OCc1cc(C(=O)N2CCN(c3ccccc3)CC2C)no1 (stereo not drawn)	-29	3	6	-2	1	5
CS(=O)(=O)c1ccccc1C(=O)Nc1cc(Cl)ccc1-n1cncn1	11	-2	4	3	3	-2
CC(=O)Nc1cc(OC(C)=O)c2nonc2c1OC(C)=O	-134	0	-13	-11	10	23*
CCc1ccc2[nH]c(=O)c(CN(Cc3ccccc3)Cc3nnnn3Cc3ccco3)cc2c1	-26	0	12	-31	8	5
Cc1ccc(NC(=O)c2ncn(CC(=O)N[C@H](C)c3cccc4ccccc34)n2)cc1C	12	0	-9	2	0	-2
CCN(CC(=O)Nc1cc(Cl)ccc1C)CC(=O)NC1CC1	.	-1	1	.	.	.
Cc1ccc(S(=O)(=O)CCc2ccccn2)cc1	13	-3	-6	-14	5	-2
O=C(Cn1cnc2ccc(Br)cc2c1=O)c1cccs1	-4	0	3	7	-2	1
O=C(Nc1nnc(SCc2ccc(Cl)cc2)s1)c1ccco1	17	8.8*	-3	-12	3	-3
Cc1ccc(-n2nnnc2-c2nc3ccccc3s2)cc1	-16	8.7*	12	-16	1	3
N#CC(C#N)=Cc1cccn1-c1ccc(S(N)(=O)=O)cc1	7	0	-3	-3	1	-1
Cc1cccc(NC(=O)CCOc2ccccc2)c1	14	-3	1	13	-5	-3
O=C(CSC1CN(C(c2ccccc2)c2ccccc2)C1)N/N=C/c1ccc(Cl)cc1Cl	6	-3	4	3	12*	-1
COc1ccc(CCNC(=O)CC2SC(N)=NC2=O)cc1OC (stereo not drawn)	-1	-1	-1	-4	1	0
CCOC(=O)CSc1nc(C2CC2)nc2ccccc12	15	1	2	-13	5	-3
SMILES	OPRM1-OPRD1 inv	MC4R ag barr	MC4R antag cAMP	HTR5A inv ag	HTR5A ag ctr	MOR-DOR ag
CCc1ccccc1S(=O)(=O)Cc1ccc(C(=O)NC(C)C)o1	14	0	2	-35	13*	-3
CC(NC(=O)CN(Cc1ccccc1)S(=O)(=O)c1ccccc1)c1cccnc1 (stereo not drawn)	18	0	-2	-15	1	-5
O=C(O)c1ccc(N/N=C/C2=C(N3CCOCC3)C(=C\c3ccccc3)/CC2)cc1	-12	-1	29*	-2	1	2
COc1ccccc1OCC(=O)Nc1ccc(S(=O)(=O)N(C)c2ccccc2)cc1	0	-3	7	1	0	0
COc1ccc(-c2csc(NC(=S)NC(=O)/C=C/c3ccco3)n2)cc1OC	8	9.1*	-20	4	-2	-1
C=CCn1c(=N)n(CC(=O)c2cccc([N+](=O)[O-])c2)c2ccccc21	2	-1	7	3	-1	0
COc1ccc(C2NCCc3c2[nH]c2ccccc32)cc1CN1CCc2cc(OC)c(OC)cc2C1C (stereo not drawn)	-35	0	13	-13	5	7
COc1ccc(/C=c2\s/c(=C/C(=O)c3ccc(C)cc3)[nH]c2=O)cc1OC	-54	5	-13	-2	5	10
COc1cccc(-c2noc(-c3ccc(Cl)nc3)n2)c1	0	8.7*	-10	-14	5	0
CCOC(=O)c1[nH]c(C)c(C(=O)OCC(=O)N(C)C2CCS(=O)(=O)C2)c1C (stereo not drawn)	-13	8.3*	7	-5	2	2
CSc1ccccc1NC(=O)CN(C)C(=O)C1CCN(C(=O)Nc2ccccc2)CC1	-21	2	0	-2	1	3
CC(C)c1onc(C(=O)N2CCN(c3ccccc3)CC2)c1[N+](=O)[O-]	-16	0	-3	1	0	3
CC(C)(C)NC(=O)NC(=O)COC(=O)c1ccc(OC(F)(F)F)cc1	-21	8.4*	1	-30	3	3
Cc1ccccc1NC(=O)C1C2/C=C\CCCCC21 (stereo not drawn)	-7	8.8*	7	6	-2	1
c1ccc(C(CN2CCCCC2)Oc2ccccn2)cc1 (stereo not drawn)	9	-1	-1	-13	4	-2
COc1ccc(NCc2nnc(SCC(=O)c3ccc(OC)cc3)o2)cc1	-4	0	15	-5	1	1
COc1ccccc1NS(=O)(=O)c1cccc(-n2c(O)c(C=Nc3ccccc3C(=O)O)c3ccccc3c2=O)c1	-7	2	25	34	14*	1
COc1cccc(CNC(=O)CCS(=O)(=O)c2cccc3nonc23)c1	-3	2	-1	20	13*	0
Cc1noc(C)c1NC(=O)N(C)C[C@H]1Oc2ccc(NC(=O)Nc3ccc(C(F)(F)F)cc3)cc2C(=O)N([C@H](C)CO)C[C@@H]1C	4	-2	7	-22	3	-1
Cc1ccc(NC(=O)c2ccc(Cl)c(N3C(=O)C=CC3=O)c2)cc1	1	-1	55*	14	-5	0
CC1CCC(NC(=O)CCS(=O)(=O)c2ccc3c(c2)CCN3C(=O)C2CC2)CC1 (stereo not drawn)	13	1	-5	-17	10*	-3
